Assay outcomes (PubChem BioAssay)
In the library only some 4.6% were active in any assay of this set; here they are far more common.
TAAR1 ag: human TAAR1 agonism; CHO RD-HGA16 TAAR1, Fluo-8 calcium fluorescence; vehicle wells 0%, saturating PEA agonist 100%; activation, % at 3 µM; actives 0.99% (n = 360,000); AID 624467;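 active = activation above the mean activation of all test compounds in the run plus 3 SD, cut at about 38% in these data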
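Assay system – CHO-derived RD-HGA16 cells with stable Gα16 and human TAAR1 · Compound dosing – one-point dosing at 3 µM (nominal) · Incubation – 17-24 h seeding, 75 min 37 °C dye, 30 min RT · Measured by – kinetic Fluo-8 calcium fluorescence · Control set – DMSO vehicle as 0%, PEA at EC100 as 100% · Repeats – single well for each compound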
GPR7 antagonist: antagonists of human GPR7 (neuropeptides B/W receptor 1). P48145. GPR7-expressing cells, fluorescence antagonist assay. inhibition, % at 4.4 µM. actives 1.1% (n = 290,000). AID 1861; in the data active = inhibition above about 16%, passing the limit was not always enough;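 note: cells stimulated with the agonist NPW; 0% = agonist with vehicle and 100% = vehicle without agonist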
Target sequence (P48145 whole entry, looked up): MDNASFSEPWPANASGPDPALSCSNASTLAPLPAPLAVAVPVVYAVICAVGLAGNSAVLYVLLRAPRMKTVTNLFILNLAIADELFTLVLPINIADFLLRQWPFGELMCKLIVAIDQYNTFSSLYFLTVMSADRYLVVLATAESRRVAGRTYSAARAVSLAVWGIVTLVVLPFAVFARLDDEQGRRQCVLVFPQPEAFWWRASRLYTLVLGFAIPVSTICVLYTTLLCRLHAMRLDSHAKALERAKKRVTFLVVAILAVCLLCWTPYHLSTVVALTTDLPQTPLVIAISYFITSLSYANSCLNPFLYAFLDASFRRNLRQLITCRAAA
TAAR1 antagonist: antagonists of human TAAR1 | CHO RD-HGA16 TAAR1, Fluo-8 calcium fluorescence, antagonist | inhibition, % at 3 µM | actives 1.5% (n = 360,000) | AID 624466;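 active = inhibition above a per-plate cutoff, the mean inhibition of test compounds on that plate plus 3 SD, cut at about 49% in these data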;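 note: 0% = DMSO plus EC80 beta-PEA response and 100% = DMSO alone without agonist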
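Assay system: CHO-derived RD-HGA16 cells stably expressing human TAAR1 plus Gα16. Timing: 140 s kinetic read after compound, 140 s after agonist. Technique: kinetic Fluo-8 calcium fluorescence measurement. Measure: % inhibition of agonist calcium response.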
OX1R antag-1: antagonists of human orexin 1 receptor; CHO/OX1R cells, Fluo-8 calcium fluorescence, orexin A; AID 434989; actives 0.43% (n = 330,000); inhibition, % at 5 µM; O43613;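 active = inhibition above its plate's threshold, mean inhibition of all tested compounds on the plate plus 3 SD, cut at about 37% in these data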;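 note: 0% = orexin A challenge wells and 100% = SB-334867-A antagonist wells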
OX1R antag-2: blocks the human orexin 1 receptor; O43613; OX1R-expressing cells, FRET antagonist read-out; inhibition, % at 6.6 µM; actives 1.8% (n = 330,000); AID 485270; in the data active = inhibition mostly above about 38%, no sharp cut-off; inactive = mostly below about 40%;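 note: 0% = agonist challenge alone and 100% = reference antagonist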
CHO parental Ca: counter-screen for OX1R antagonists: effect in parental CHO cells. parental CHO-K1, ATP-induced calcium, Fluo-8 fluorescence. inhibition, % at 5.6 µM. actives 0.63% (n = 330,000);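 active = inhibition above that plate's mean sample inhibition plus 3 SD, cut at about 26% in these data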;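 note: 0% = ATP-challenged DMSO wells and 100% = DMSO wells without ATP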
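Test system: untransfected parental CHO cell line. Compound: one dose, 5.6 µM nominal. Detection: intracellular calcium via Fluo-8 no-wash fluorescent dye. Measure: % inhibition. Benchmarks: ATP-challenged DMSO wells low, unchallenged DMSO wells high.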
OX1R HTRF confirm: confirmation of human orexin 1 receptor antagonists, HTRF format. AID 492964. shares compounds with OX1R antag-2. OX1R-expressing cells, HTRF antagonist assay. inhibition, % at 6.6 µM. actives 49% (n = 1,800); in the data active = inhibition above about 55%;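 note: CHO cells expressing OX1R stimulated with orexin A at about EC80; 0% = agonist challenge alone and 100% = reference antagonist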
CHO-K1 HTRF: signal in parental CHO-K1 cells, OX1R antagonist counter-screen; shares compounds with OX1R antag-2; HTRF counterscreen; inhibition, % at 6.6 µM; actives 48% (n = 1,800); in the data active = inhibition above about 17%;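 note: 0% = agonist challenge with vehicle and 100% = vehicle alone without agonist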
An asterisk follows results filed as active; / = no result shown.

SMILES	TAAR1 ag	GPR7 antagonist	TAAR1 antagonist	OX1R antag-1	OX1R antag-2	CHO parental Ca	OX1R HTRF confirm	CHO-K1 HTRF
CC(C)C[C@H]1CN([C@@H](Cc2ccccc2)CN2CCC[C@H]2CN2C(=O)C(=O)NC[C@@H]2Cc2ccc(O)cc2)C(=O)C(=O)N1CC1CCCCCC1	-1.4	/	-22.1	/	/	/	/	/
COC(=O)C[C@@H]1CC[C@H](NS(=O)(=O)c2ccccc2F)[C@@H](CO)O1	0.9	/	11.1	/	/	/	/	/
CC1=C(C#N)C(c2cccnc2)C2=C(N1)c1ccccc1C2=O (centres undefined)	-1.2	-0.6	-9.3	-7.1	96.4*	4.3	0.2	-26.0
O=C1c2ccccc2S(=O)(=O)c2cc(C(=O)N3CCCC3)ccc21	3.0	/	-17.3	-21.9	103.7*	-15.0	43.6	69.0*
O=C1C(=O)c2ccccc2C(O)=C1CCCCl	/	-1.8	/	-10.0	80.2*	-7.0	77.4*	96.3*
Cc1c(Cl)cccc1NC(=O)c1cc(-c2ccccc2O)n[nH]1	14.3	-3.2	30.0	6.7	80.7*	4.1	24.0	15.3
Cc1ccc(CNc2ncnc3ccc(-c4ccoc4C)cc23)o1	-0.7	/	-1.8	/	/	/	/	/
N#Cc1cc2[nH]c3ccccc3c2[n+](-c2ccc([N+](=O)[O-])cc2)c1N	0.8	11.4	-24.8	4.1	123.7*	-4.6	32.3	37.7*
O=C(CSc1ncn[nH]1)Nc1c(Br)cc([N+](=O)[O-])cc1Br	1.7	-13.7	-3.8	-4.9	96.0*	-0.8	41.5	44.7*
O=C1Nc2cccc3c2N(CCC3)C2=C1CCC2	2.0	/	-5.7	/	/	/	/	/
O=C(CCc1c[nH]c2ccccc12)Nc1ccc(Oc2cccnc2)cc1	0.3	/	11.7	/	/	/	/	/
Cc1cc(Nc2cccc(Cl)c2)nc(N2CCOCC2)n1	6.3	-12.3	-22.6	-19.6	22.7	-11.2	/	/
COc1ccc(-c2noc([C@@H]3O[C@H](CO)[C@H](O)[C@H](O)[C@H]3O)n2)cc1OC	3.4	/	-23.7	/	/	/	/	/
COc1ccc(CCNC(=O)COc2ccc(S(=O)(=O)N3CCOCC3)cc2)cc1	0.9	-2.5	9.0	10.3	7.3	-3.4	/	/
CCCCn1c(=O)[nH]c(=O)c2c1nc(CN(C)Cc1cccc(OC)c1OC)n2CCC	2.0	-10.3	-8.2	/	/	/	/	/
COc1cccc2c1C(=O)C=C(C)C2=O	3.3	-5.9	-0.3	-20.5	124.1*	-2.2	71.7*	92.2*
CC1=C(C(=O)OC2CCCCC2)C(c2ccc(C)o2)C2=C(CCCC2=O)N1 (centres undefined)	-0.2	9.4	-5.8	-32.2	99.4*	-14.8	87.4*	-0.9
O=[N+]([O-])c1ccc(C[n+]2ccc(Cc3ccccc3)cc2)cc1	6.4	2.7	-1.3	-15.0	111.5*	-0.7	72.5*	48.1*
O=C(N/N=C/c1cn(-c2ccccc2)nc1-c1cc2ccccc2o1)c1ccncc1	6.7	10.6	48.2	-12.8	9.6	-28.0	/	/
Cc1ccc(S(=O)(=O)NCCOc2nc(N(C)C)nc(N(C)C)n2)cc1	5.2	0.9	-19.7	11.3	90.3*	-1.7	64.1*	2.7
O=C(N/N=C/c1ccc(Br)o1)c1cc([N+](=O)[O-])cc([N+](=O)[O-])c1	0.5	-5.6	19.7	-6.6	81.3*	-17.4	37.2	56.1*
Cc1ccc(/C=C2\SC(=O)N(CCC(=O)N3CCN(C)CC3)C2=O)cc1	-1.5	2.0	-7.4	-29.7	126.4*	-5.8	24.2	26.9*
O=C(Nc1cccc(-c2nc3ccccc3s2)c1)c1cccs1	3.0	-10.3	0.4	6.9	81.1*	-17.3	78.3*	6.0
COc1ccc(C(C(=O)NC2CCCCC2)N2CCC3(CC2)OCCO3)cc1 (centres undefined)	9.2	-9.5	2.7	-3.0	89.1*	0.5	14.0	1.7
